Data on four compounds can be found in ChEMBL document CHEMBL1133567, “5-Azidoimidacloprid and an acyclic analogue as candidate photoaffinity probes for mammalian and insect nicotinic acetylcholine receptors” (J Med Chem, 2000).

A short description of experiment [1]: Binding affinity for nAChR with [3H]nicotine in rat brain. It counts as tissue-based. Put shortly: (§1)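 Competition with 5 nM [3H](-)-nicotine against varied inhibitor concentrations, using 400 µg protein from rat brain membranes or 100 µg protein from recombinant rat α4β2 membranes. Incubation 30 min at 22 °C in Tris-HCl pH 7.4 buffer with NaCl, KCl, CaCl2, MgSO4, EDTA. Stopped by filtration through polyethylenimine-soaked GF/B filters. Nonspecific binding with 5 µM (-)-nicotine.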

Experiment [2] deals with Neuronal acetylcholine receptor subunit alpha-4 (Rattus norvegicus, UniProt P09483+P12390). In words: Binding affinity for nAChR with [3H]-nicotine in rat alpha4 beta2 membranes. The experiment is classed as cell membranes. Put shortly:
as §1

Experiment [3] deals with Nicotinic acetylcholine receptor. The experiment can be described thus: Binding affinity for nAChR with [3H]imidacloprid in Myzus persicae. It counts as protein-complex assay.
The target is the same in experiment [4]. In words: Binding affinity for nAChR with [3H]imidacloprid in Drosophila. The experiment is classed as protein-complex assay, Drosophila melanogaster.

A word on the Ki: it is the equilibrium dissociation constant of an inhibitor or competing ligand from its target. Read a high Ki as weaker binding.

Structures are written as SMILES.

Neuronal acetylcholine receptor subunit alpha-4, sequence (P09483 whole entry, one chain of several): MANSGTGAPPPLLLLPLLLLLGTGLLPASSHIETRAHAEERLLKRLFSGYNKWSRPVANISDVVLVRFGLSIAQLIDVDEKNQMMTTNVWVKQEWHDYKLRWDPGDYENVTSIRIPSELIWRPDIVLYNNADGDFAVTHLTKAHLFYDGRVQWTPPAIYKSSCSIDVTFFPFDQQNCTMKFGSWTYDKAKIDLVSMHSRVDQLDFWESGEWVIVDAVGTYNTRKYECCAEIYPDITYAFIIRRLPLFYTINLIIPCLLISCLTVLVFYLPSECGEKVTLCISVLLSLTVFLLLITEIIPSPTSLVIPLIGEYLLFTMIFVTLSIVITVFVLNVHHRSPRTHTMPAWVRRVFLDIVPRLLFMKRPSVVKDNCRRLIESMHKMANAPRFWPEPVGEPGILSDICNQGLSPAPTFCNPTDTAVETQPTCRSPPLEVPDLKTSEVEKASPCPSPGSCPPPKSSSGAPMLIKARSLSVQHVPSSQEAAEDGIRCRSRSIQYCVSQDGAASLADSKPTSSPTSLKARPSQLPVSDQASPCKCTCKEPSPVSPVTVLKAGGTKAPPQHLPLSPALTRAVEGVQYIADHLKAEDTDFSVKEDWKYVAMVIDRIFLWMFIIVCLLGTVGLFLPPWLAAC

Take `[N-]=[N+]=Nc1cc(CN2CCNC2=N[N+](=O)[O-])cnc1Cl` [5-AZIDOIMIDACLOPRID]: the Ki in experiment [1] amounted to 44 nM; in experiment [2] it was 4.4 nM; in experiment [3] it was 1 nM; in experiment [4], 15 nM.
For `C/N=C(\NCc1cnc(Cl)c(N=[N+]=[N-])c1)N[N+](=O)[O-]`, the values for the Ki in experiment [1], in experiment [3] and in experiment [4] were 44 nM, 4.5 nM and 13 nM, respectively.
In the case of `O=[N+]([O-])NC1=NCCN1Cc1ccc(Cl)nc1` [IMIDACLOPRID], the Ki in experiment [1] turned out to be 290 nM; in experiment [2] it was 50 nM; in experiment [3] it was 1.9 nM; in experiment [4] it was 2.1 nM.
Regarding `C/N=C(\NCc1ccc(Cl)nc1)N[N+](=O)[O-]`, the results for the Ki in experiment [1], in experiment [3] and in experiment [4] were 3500 nM, 12 nM and 10 nM, respectively.
